ChEMBL document CHEMBL4184332, “Discovery of Novel Nonsteroidal Anti-Inflammatory Drugs and Carbonic Anhydrase Inhibitors Hybrids (NSAIDs-CAIs) for the Management of Rheumatoid Arthritis” (J Med Chem, 2018)
Activity calls are given as the source filed them.

Assays:
Rattus norvegicus [1] = assay: Antiarthritic activity in CFA-induced Sprague-Dawley rat rheumatoid arthritis model assessed as increase in tolerated weight on ipsilateral paw at 0.1 mg/kg, po measured up to 45 mins by paw pressure test; type: functional, organism-based
Method in brief: (§1)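 Rats: Sprague Dawley, 200-250 g, given 50 μl CFA intra-articularly into the tibiotarsal joint; controls got saline. On day 14, compounds in 1% CMC were given orally. An analgesimeter applied increasing pressure to the dorsal hind paw with a blunt conical probe until vocalization or withdrawal, read in grams, cut-off 120 g. Rats below 40 g or above 75 g before dosing were excluded. Values are mean (S.E.M.) of 8 rats from 2 experiments.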

Rattus norvegicus [2] = assay: Antiarthritic activity in CFA-induced Sprague-Dawley rat rheumatoid arthritis model assessed as difference between weight burden on contralateral and ipsilateral paw at 10 mg/kg, po measured at 30 mins by incapacitance test (reference value: 54.2 +/- 5.1 g); type: functional
Rattus norvegicus [3] = assay: Antiarthritic activity in po dosed CFA-induced Sprague-Dawley rat rheumatoid arthritis model assessed as decrease in difference between weight burden on contralateral and ipsilateral paw measured up to 60 mins by incapacitance test; type: functional, organism-based
Rattus norvegicus [4] = assay: Antiarthritic activity in CFA-induced Sprague-Dawley rat rheumatoid arthritis model assessed as difference between weight burden on contralateral and ipsilateral paw at 1 mg/kg, po measured at 30 mins by incapacitance test (reference value: 54.2 +/- 5.1 g); type: functional
Rattus norvegicus [5] = assay: Antiarthritic activity in CFA-induced Sprague-Dawley rat rheumatoid arthritis model assessed as tolerated weight on ipsilateral paw at 1 mg/kg, po measured at 15 mins by paw pressure test (reference value: 43.5 +/- 0.5 g); type: functional; method in brief: as §1
Rattus norvegicus [6] = assay: Antiarthritic activity in CFA-induced Sprague-Dawley rat rheumatoid arthritis model assessed as increase in tolerated weight on ipsilateral paw at 10 mg/kg, po measured up to 75 mins by paw pressure test; type: functional, organism-based; method in brief: as §1
Rattus norvegicus [7] = species: Rattus norvegicus; assay: Change in pain threshold of contralateral paw of CFA-induced Sprague-Dawley rat rheumatoid arthritis model by paw pressure test; type: organism-based; conditions: in vivo; method in brief: as §1
Rattus norvegicus [8] = assay: Antiarthritic activity in CFA-induced Sprague-Dawley rat rheumatoid arthritis model assessed as tolerated weight on ipsilateral paw at 1 mg/kg, po measured at 30 mins by paw pressure test (reference value: 43.5 +/- 0.5 g); type: functional; method in brief: as §1
Rattus norvegicus [9] = assay: Antiarthritic activity in CFA-induced Sprague-Dawley rat rheumatoid arthritis model assessed as decrease in difference between weight burden on contralateral and ipsilateral paw at 10 mg/kg, po measured up to 75 mins by incapacitance test; type: functional, organism-based
Rattus norvegicus [10] = assay: Antiarthritic activity in CFA-induced Sprague-Dawley rat rheumatoid arthritis model assessed as tolerated weight on ipsilateral paw at 10 mg/kg, po measured up to 30 mins by paw pressure test (reference value: 43.5 +/- 0.5 g); type: functional; method in brief: as §1
Rattus norvegicus [11] = assay: Antiarthritic activity in CFA-induced Sprague-Dawley rat rheumatoid arthritis model assessed as tolerated weight on ipsilateral paw at 0.1 mg/kg, po measured up to 30 mins by paw pressure test (reference value: 43.5 +/- 0.5 g); type: functional; method in brief: as §1
Carbonic anhydrase 1 = Carbonic anhydrase 1 (Homo sapiens, UniProt P00915); assay: Inhibition of recombinant human carbonic anhydrase-1 incubated for 15 mins by stopped-flow CO2 hydrase assay
Carbonic anhydrase 2 [12] = biological target: T1, Carbonic anhydrase 2 (Homo sapiens, UniProt P00918); assay: Inhibition of recombinant human carbonic anhydrase-2 incubated for 15 mins by stopped-flow CO2 hydrase assay
Carbonic anhydrase 12 = Carbonic anhydrase 12 (Homo sapiens, UniProt O43570); assay: Inhibition of recombinant human carbonic anhydrase-12 incubated for 15 mins by stopped-flow CO2 hydrase assay
Carbonic anhydrase 2 [13] = biological target: T1, Carbonic anhydrase 2; assay: Potency index, ratio of acetazolamide Ki to test compound Ki for recombinant human carbonic anhydrase-2
Method in brief: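 Recombinant human CA, made in house, in a stopped-flow CO₂ hydration assay. Conditions: 20 mM Hepes pH 7.5, 20 mM Na₂SO₄, 0.2 mM phenol red read at 557 nm, CO₂ 1.7-17 mM. Enzyme and inhibitor were preincubated 15 min at room temperature. Initial rates were corrected for the uncatalyzed rate. Ki came from nonlinear least squares, mean of three measurements. The ratio uses the acetazolamide Ki.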

Carbonic anhydrase 4 = Carbonic anhydrase 4 (Homo sapiens, UniProt P22748); assay: Inhibition of recombinant human carbonic anhydrase-4 incubated for 15 mins by stopped-flow CO2 hydrase assay
Rattus norvegicus [14] = assay: Antiarthritic activity in CFA-induced Sprague-Dawley rat rheumatoid arthritis model assessed as tolerated weight on ipsilateral paw at 0.1 mg/kg, po measured at 15 mins by paw pressure test (reference value: 43.5 +/- 0.5 g); type: functional; method in brief: as §1
Rattus norvegicus [15] = assay: Antiarthritic activity in CFA-induced Sprague-Dawley rat rheumatoid arthritis model assessed as increase in tolerated weight on ipsilateral paw at 10 mg/kg, po measured at 15 mins by paw pressure test; type: functional, organism-based; method in brief: as §1
Rattus norvegicus [16] = assay: Antiarthritic activity in CFA-induced Sprague-Dawley rat rheumatoid arthritis model assessed as increase in tolerated weight on ipsilateral paw at 1 mg/kg, po measured up to 60 mins by paw pressure test; type: functional, organism-based; method in brief: as §1
Carbonic anhydrase 9 = Carbonic anhydrase 9 (Homo sapiens, UniProt Q16790); assay: Inhibition of recombinant human carbonic anhydrase-9 catalytic domain incubated for 15 mins by stopped-flow CO2 hydrase assay
Rattus norvegicus [17] = assay: Antiarthritic activity in CFA-induced Sprague-Dawley rat rheumatoid arthritis model assessed as tolerated weight on ipsilateral paw at 10 mg/kg, po measured at 15 mins by paw pressure test (reference value: 43.5 +/- 0.5 g); type: functional; method in brief: as §1
Rattus norvegicus [18] = assay: Antiarthritic activity in po dosed CFA-induced Sprague-Dawley rat rheumatoid arthritis model assessed as increase in tolerated weight on ipsilateral paw measured up to 60 mins by paw pressure test; type: functional, organism-based; method in brief: as §1
Rattus norvegicus [19] = assay: Antiarthritic activity in CFA-induced Sprague-Dawley rat rheumatoid arthritis model assessed as tolerated weight on ipsilateral paw at 10 mg/kg, po measured at 30 mins by paw pressure test (reference value: 43.5 +/- 0.5 g); type: functional; method in brief: as §1
Rattus norvegicus [20] = assay: Antiarthritic activity in CFA-induced Sprague-Dawley rat rheumatoid arthritis model assessed as tolerated weight on ipsilateral paw at 1 mg/kg, po measured up to 30 mins by paw pressure test (reference value: 43.5 +/- 0.5 g); type: functional; method in brief: as §1
Rattus norvegicus [21] = assay: Antiarthritic activity in CFA-induced Sprague-Dawley rat rheumatoid arthritis model assessed as decrease in difference between weight burden on contralateral and ipsilateral paw at 0.1 mg/kg, po measured up to 75 mins by incapacitance test; type: functional, organism-based
Rattus norvegicus [22] = assay: Antiarthritic activity in CFA-induced Sprague-Dawley rat rheumatoid arthritis model assessed as difference between weight burden on contralateral and ipsilateral paw at 1 mg/kg, po measured at 15 to 30 mins by incapacitance test (reference value: 54.2 +/- 5.1 g); type: functional
Rattus norvegicus [23] = assay: Antiarthritic activity in CFA-induced Sprague-Dawley rat rheumatoid arthritis model assessed as difference between weight burden on contralateral and ipsilateral paw at 10 mg/kg, po measured at 15 to 30 mins by incapacitance test (reference value: 54.2 +/- 5.1 g); type: functional
Rattus norvegicus [24] = assay: Antiarthritic activity in CFA-induced Sprague-Dawley rat rheumatoid arthritis model assessed as increase in tolerated weight on ipsilateral paw at 1 mg/kg, po measured at 60 mins by paw pressure test; type: functional, organism-based; method in brief: as §1
Rattus norvegicus [25] = assay: Antiarthritic activity in CFA-induced Sprague-Dawley rat rheumatoid arthritis model assessed as decrease in difference between weight burden on contralateral and ipsilateral paw at 0.1 mg/kg, po measured up to 45 mins by incapacitance test; type: functional, organism-based
Rattus norvegicus [26] = assay: Antiarthritic activity in CFA-induced Sprague-Dawley rat rheumatoid arthritis model assessed as difference between weight burden on contralateral and ipsilateral paw at 0.1 mg/kg, po measured at 15 to 30 mins by incapacitance test (reference value: 54.2 +/- 5.1 g); type: functional
Rattus norvegicus [27] = assay: Antiarthritic activity in CFA-induced Sprague-Dawley rat rheumatoid arthritis model assessed as decrease in difference between weight burden on contralateral and ipsilateral paw at 5.8 mg/kg, po measured up to 75 mins by incapacitance test; type: functional, organism-based
Rattus norvegicus [28] = assay: Antiarthritic activity in CFA-induced Sprague-Dawley rat rheumatoid arthritis model assessed as increase in tolerated weight on ipsilateral paw at 5.8 mg/kg, po measured at 15 mins by paw pressure test; type: functional, organism-based; method in brief: as §1

Carbonic anhydrase 1, sequence (P00915 whole entry): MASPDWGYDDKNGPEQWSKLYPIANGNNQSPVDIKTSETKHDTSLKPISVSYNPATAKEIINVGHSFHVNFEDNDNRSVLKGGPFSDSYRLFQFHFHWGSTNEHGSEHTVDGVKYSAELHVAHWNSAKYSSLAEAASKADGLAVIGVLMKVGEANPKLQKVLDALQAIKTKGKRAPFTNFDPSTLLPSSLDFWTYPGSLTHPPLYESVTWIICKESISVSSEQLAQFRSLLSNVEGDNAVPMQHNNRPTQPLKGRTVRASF
Carbonic anhydrase 12, sequence (O43570 whole entry): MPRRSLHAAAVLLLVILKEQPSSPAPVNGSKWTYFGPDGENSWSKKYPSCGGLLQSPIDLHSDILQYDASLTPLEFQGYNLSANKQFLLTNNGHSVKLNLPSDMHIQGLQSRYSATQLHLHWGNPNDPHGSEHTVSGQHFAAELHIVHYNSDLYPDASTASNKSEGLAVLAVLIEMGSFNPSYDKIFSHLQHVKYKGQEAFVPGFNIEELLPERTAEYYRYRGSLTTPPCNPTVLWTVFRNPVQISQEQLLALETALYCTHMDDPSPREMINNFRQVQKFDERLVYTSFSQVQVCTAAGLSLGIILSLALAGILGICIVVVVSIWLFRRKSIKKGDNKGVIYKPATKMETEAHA
Carbonic anhydrase 4, sequence (P22748 whole entry): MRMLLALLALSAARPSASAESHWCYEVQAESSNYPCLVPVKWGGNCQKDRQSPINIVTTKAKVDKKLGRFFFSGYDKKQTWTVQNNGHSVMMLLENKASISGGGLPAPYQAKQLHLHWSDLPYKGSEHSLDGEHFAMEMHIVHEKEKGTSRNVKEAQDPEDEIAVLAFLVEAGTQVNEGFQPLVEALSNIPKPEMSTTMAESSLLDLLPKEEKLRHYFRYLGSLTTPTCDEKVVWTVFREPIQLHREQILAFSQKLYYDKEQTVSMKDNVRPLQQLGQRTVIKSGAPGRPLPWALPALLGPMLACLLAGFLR

| Ki (Carbonic anhydrase 1) [nM] | Ki (Carbonic anhydrase 2 [12]) [nM] | Ki (Carbonic anhydrase 12) [nM] | Ki (Carbonic anhydrase 4) [nM] | Ki (Carbonic anhydrase 9) [nM] | SMILES | Activity (Rattus norvegicus [1]) | Activity (Rattus norvegicus [2]) [g] | Activity (Rattus norvegicus [3]) | Activity (Rattus norvegicus [4]) [g] | Activity (Rattus norvegicus [5]) [g] | Activity (Rattus norvegicus [6]) | Activity (Rattus norvegicus [7]) | Activity (Rattus norvegicus [8]) [g] | Activity (Rattus norvegicus [14]) [g] | Activity (Rattus norvegicus [19]) [g] | also measured |
| --- | --- | --- | --- | --- | --- | --- | --- | --- | --- | --- | --- | --- | --- | --- | --- | --- |
| 8.1 | 6.5 | 54 | 3010 | 39.3 | CC(C(=O)NCCc1ccc(S(N)(=O)=O)cc1)c1cccc(C(=O)c2ccccc2)c1 (racemic) | Active | 28.6 | Dose-dependent effect | 36.8 | 51.7 | Active | Non-Toxic | 53.3 | 50 | – | Activity (Rattus norvegicus [9]): Active; Activity (Rattus norvegicus [10]): 56.7 g; Activity (Rattus norvegicus [11]): 50 g; Ratio Ki (Carbonic anhydrase 2 [13]): 1.86; Activity (Rattus norvegicus [15]): Active; Activity (Rattus norvegicus [16]): Active |
| 64.9 | 27.3 | 94.4 | 6860 | 62.5 | CC1=C(CC(=O)NCCc2ccc(S(N)(=O)=O)cc2)c2cc(F)ccc2/C1=C/c1ccc([S+](C)[O-])cc1 (centres undefined) | – | – | Dose-dependent effect | – | 55 | Active | Non-Toxic | – | – | 64.2 | Activity (Rattus norvegicus [17]): 62.5 g; Activity (Rattus norvegicus [18]): Dose-dependent effect; Activity (Rattus norvegicus [20]): 55 g; Activity (Rattus norvegicus [21]): inactive; Activity (Rattus norvegicus [22]): 22.3 g; Activity (Rattus norvegicus [23]): 8.6 g |
| 68.4 | 43.7 | 90.2 | 8650 | 43.3 | NS(=O)(=O)c1ccc(CCNC(=O)Cc2ccccc2Nc2c(Cl)cccc2Cl)cc1 | Active | 14.7 | – | 20.6 | – | Active | Non-Toxic | 56.7 | 52.5 | 66.3 | Activity (Rattus norvegicus [24]): inactive; Activity (Rattus norvegicus [25]): Active; Activity (Rattus norvegicus [26]): 39 g |
| – | – | – | – | – | CC(C(=O)O)c1cccc(C(=O)c2ccccc2)c1 (centres undefined) | – | – | – | – | – | – | – | – | – | – | Activity (Rattus norvegicus [27]): Active; Activity (Rattus norvegicus [28]): Active |
